How the values were obtained:
[1] = Drug uptake in mouse Astrocyte cells expressing OATPIC4/5/6 at 100 uM incubated for 30 mins in presence of naringin by liquid scintillation counter analysis; format: ADME, cell-based; details: 0.5 h
How it was run: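 Astrocytes preincubated 10 min with naringin (100 μM), then incubated with substrate (100 μM) plus naringin in HBSS pH 7.4 for 30 min at 37 °C. Uptake normalized to protein and expressed relative to control; one-way ANOVA with Dunnett's test.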

[2] = Drug uptake in human U-87 MG cells expressing OATPIC1 at 100 uM incubated for 30 mins in presence of flufenamic acid by HPLC analysis; format: ADME, cell-based; details: u-87mg atcc, 0.5 h
How it was run: (§1)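 U-87MG cells preincubated 10 min with diclofenac or flufenamic acid (100 μM), then co-incubated with the compound (100 μM) plus inhibitor in HBSS pH 7.4 for 30 min at 37 °C. Uptake quantified by HPLC, normalized to protein and expressed as % of control. One-way ANOVA with Dunnett's test; n = 3.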

[3] = Drug uptake in human U-87 MG cells expressing OATPIC1 at 100 uM incubated for 30 mins in presence of diclofenac by HPLC analysis; format: ADME, cell-based; details: u-87mg atcc, 0.5 h; how it was run: as §1
[4] = Chemical stability in Tris-HCI buffer at pH 7.4 at 100 uM and measured after 24 hrs by HPLC analysis; format: physicochemical; details: pH 7.4, 24 h
How it was run: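 Prodrug (100 μM initial, from 10 mM DMSO stock; 2% DMSO) incubated at 37 °C in 50 mM Tris–HCl pH 7.4 for 24 h. Samples taken at intervals, quenched 1:1 with ACN, analysed by HPLC-UV (230–240 nm). Pseudo-first-order t1/2 taken from the slope of log remaining prodrug vs time.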

[5] = Prodrug conversion in human U-87 MG cells expressing OATPIC1 assessed as OATPIC1 mediated drug release at 100 uM incubated for 30 mins by HPLC analysis; format: ADME, cell-based; details: u-87mg atcc, 0.5 h
How it was run: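 U-87MG cells incubated with prodrug at 100 μM for 30 min at 37 °C in HBSS. Released parent drug in cell lysate measured by HPLC and normalized to protein, alongside uptake of the parent drug itself; n = 3–6.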

[6] = Drug uptake in human U-87 MG cells expressing OATPIC1 assessed as Vmax at 200 uM incubated for 30 mins by Michaelis-Menten analysis; format: ADME, cell-based; details: u-87mg atcc, 0.5 h
How it was run: (§2)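 U-87MG cells seeded at 1 × 10^5/well and used 1 day later. After 10 min preincubation in HBSS pH 7.4 at 37 °C, compounds added at 5–400 μM for 30 min at 37 °C. Cells washed with ice-cold HBSS, lysed in 0.1 M NaOH, acidic-ACN precipitated, analysed by HPLC against a spiked lysate standard curve, and normalized to Bradford protein. Km/Vmax fitted by Michaelis–Menten; n = 3 biological replicates.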

[7] = Prodrug conversion in JAXC57BL/6 mouse brain assessed as total amount of prodrug and ketoprofen level at 25 micromol/kg,ip and measured after 30 mins by LC-MS/MS analysis; format: ADME, tissue-based; details: in vivo, 0.5 h, dose 25 µmol/kg
How it was run: (§3)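 Male C57BL/6J mice, seven weeks old, given an ip bolus of 25 μmol/kg. Formulation 2.5 mM in saline with 30% Macrogol 15-hydroxystearate and 3% DMSO. Pentobarbital anaesthesia, then transcardial perfusion with ice-cold saline for 1 min. Whole brain (minus cerebellum and pons) taken at 30 min, homogenized in Tris pH 7.4, ACN-precipitated with labetalol internal standard, and quantified by LC–MS/MS in nmol/g.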

[8] = Drug uptake in mouse Astrocyte cells expressing OATPIC4/5/6 assessed as Vmax at 200 uM incubated for 30 mins by Michaelis-Menten analysis; format: ADME, cell-based; details: 0.5 h
How it was run: (§4)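 Primary astrocytes from neonatal (P0–2) C57BL/6JOlaHsd pups, microglia removed at day 7, seeded at 10^4 cells/well 3 days before assay. Substrate added at 5–400 μM in HBSS pH 7.4 for 30 min at 37 °C. [3H]-estrone-3-sulfate measured by liquid scintillation and prodrugs by HPLC; normalized to protein. Km/Vmax fitted by Michaelis–Menten.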

[9] = Drug uptake in JAXC57BL/6 mouse brain at 25 micromol/kg,ip and measured after 30 mins by LC-MS/MS analysis; format: ADME, tissue-based; details: in vivo, 0.5 h, dose 25 µmol/kg; how it was run: as §3
[10] = Drug uptake in mouse Astrocyte cells expressing OATPIC4/5/6 at 100 uM incubated for 30 mins in absence of Na+ ions by liquid scintillation counter analysis; format: ADME, cell-based; details: 0.5 h
How it was run: (§5)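 Mouse primary astrocytes incubated with [3H]-estrone-3-sulfate for 30 min at 37 °C in HBSS at pH 4.5–8.5 (MES or HEPES buffer). At pH 7.4, uptake was also run with choline chloride in place of Na+. Read by liquid scintillation counting and normalized to protein; n = 3 biological replicates.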

[11] = Drug uptake in mouse Astrocyte cells expressing OATPIC4/5/6 at 100 uM incubated for 30 mins in presence of Na+ ions by liquid scintillation counter analysis; format: ADME, cell-based; details: 0.5 h; how it was run: as §5
[12] = Drug uptake in mouse Astrocyte cells expressing OATPIC4/5/6 at 5 to 400 uM incubated for 30 mins by liquid scintillation counter analysis; format: ADME, cell-based; details: 0.5 h, dose 5-400 µM; how it was run: as §4
[13] = Drug uptake in mouse Astrocyte cells expressing OATPIC4/5/6 at pH 4.5 to 8.5 at 100 uM incubated for 30 mins by liquid scintillation counter analysis; format: ADME, cell-based; details: pH 4.5, 0.5 h; how it was run: as §5
[14] = Drug uptake in human U-87 MG cells expressing OATPIC1 at 100 uM incubated for 30 mins in absence of Na+ ions by HPLC analysis; format: ADME, cell-based; details: u-87mg atcc, 0.5 h
How it was run: (§6)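 U-87MG cells incubated with T4 for 30 min at 37 °C in HBSS buffered with HEPES (pH 7.4, 8.5) or MES (pH 4.5–6.5). For Na+-free conditions, choline chloride replaced NaCl at pH 7.4. Lysates analysed by HPLC and normalized to protein; mean ± SD, n = 3 biological replicates.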

[15] = Drug uptake in human U-87 MG cells expressing OATPIC1 at 100 uM incubated for 30 mins in presence of Na+ ions by HPLC analysis; format: ADME, cell-based; details: u-87mg atcc, 0.5 h; how it was run: as §6
[16] = Drug uptake in human U-87 MG cells expressing OATPIC1 at pH 4.5 to 8.5 at 100 uM incubated for 30 mins by HPLC analysis; format: ADME, cell-based; details: u-87mg atcc, pH 4.5, 0.5 h; how it was run: as §6
[17] = Drug uptake in human U-87 MG cells expressing OATPIC1 at 5 to 400 uM incubated for 30 mins by HPLC analysis; format: ADME, cell-based; details: u-87mg atcc, 0.5 h, dose 5-400 µM; how it was run: as §2

| SMILES | Drug uptake [1] | Drug uptake [2] | Drug uptake [3] | Stability [4] | Drug metabolism [5] | other results |
| --- | --- | --- | --- | --- | --- | --- |
| CC(C(=O)Oc1c(I)cc(C[C@H](N)C(=O)O)cc1I)c1ccc(-c2ccccc2)c(F)c1 (stereo not given in full) | Not Active | Not Active | Not Active | Stable | Metabolite_Detected |  |
| N[C@@H](Cc1cc(I)c(Oc2cc(I)c(OC(=O)c3ccccc3O)c(I)c2)c(I)c1)C(=O)O | Not Active | Active | Active | Stable | Metabolite_Detected |  |
| N[C@@H](Cc1cc(I)c(OC(=O)c2ccccc2O)c(I)c1)C(=O)O | Not Active | Active | Active | Stable | Metabolite_Detected |  |
| COc1ccc2cc([C@H](C)C(=O)Oc3c(I)cc(Oc4c(I)cc(C[C@H](N)C(=O)O)cc4I)cc3I)ccc2c1 | Active | Active | Not Active | Stable | Metabolite_Detected |  |
| CC(C(=O)Oc1c(I)cc(C[C@H](N)C(=O)O)cc1I)c1cccc(C(=O)c2ccccc2)c1 (stereo not given in full) | Not Active | Active | Active | Stable | Metabolite_Detected | Vmax [6]: 1.27 nmol/min/mg |
| COc1ccc2cc([C@H](C)C(=O)Oc3c(I)cc(C[C@H](N)C(=O)O)cc3I)ccc2c1 | Active | Active | Active | Stable | Metabolite_Detected |  |
| CC(C(=O)Oc1c(I)cc(Oc2c(I)cc(C[C@H](N)C(=O)O)cc2I)cc1I)c1ccc(-c2ccccc2)c(F)c1 (stereo not given in full) | Not Active | Not Active | Not Active | Stable | Metabolite_Detected |  |
| CC(C(=O)Oc1c(I)cc(Oc2c(I)cc(C[C@H](N)C(=O)O)cc2I)cc1I)c1cccc(C(=O)c2ccccc2)c1 (stereo not given in full) | Not Active | Not Active | Not Active | Stable | Metabolite_Detected | Drug uptake [7]: 0.78 nmol/g; Vmax [8]: 5.5 nmol/min/mg |
| CC(C(=O)O)c1cccc(C(=O)c2ccccc2)c1 (racemic) [KETOPROFEN] |  |  |  |  |  | Drug uptake [9]: 0.22 nmol/g |
| C[C@]12CC[C@@H]3c4ccc(OS(=O)(=O)O)cc4CC[C@H]3[C@@H]1CCC2=O [ESTRONE SULFURIC ACID] | Not Active |  |  |  |  | Drug uptake [10]: Active; Drug uptake [11]: Active; Drug uptake [12]: Active; Drug uptake [13]: Active |
| N[C@@H](Cc1cc(I)c(Oc2cc(I)c(O)c(I)c2)c(I)c1)C(=O)O [LEVOTHYROXINE] |  | Not Active | Not Active |  |  | Drug uptake [14]: Active; Drug uptake [15]: Active; Drug uptake [16]: Active; Drug uptake [17]: Active |

— ChEMBL document CHEMBL5390271, “Targeting Glial Cells by Organic Anion-Transporting Polypeptide 1C1 (OATP1C1)-Utilizing l-Thyroxine-Derived Prodrugs” (J Med Chem, 2023)
